Active and inactive are the calls of the source. The calls are words filed in the database; no cut-off is given here.
Legend:
[1] = molecular target: Adenosine receptors; A1 & A3 (Homo sapiens) (UniProt P30542+P0DMS8); test: Selectivity ratio of Ki for recombinant human adenosine A3 receptor to Ki for recombinant human adenosine A1 receptor
Summary of the method: (§1)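 Ratios computed from Ki values obtained by competition binding in human receptor-transfected CHO membranes: [3H]CCPA 1 nM (A1), [3H]NECA 10 nM (A2A), [3H]HEMADO 1 nM (A3).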

Adenosine receptor A2a = Adenosine receptor A2a (Homo sapiens, UniProt P29274); test: Displacement of [3H]NECA from recombinant human adenosine A2A receptor expressed in CHO cell membranes after 3 hrs
Chain of Adenosine receptor A2a (P29274 whole entry): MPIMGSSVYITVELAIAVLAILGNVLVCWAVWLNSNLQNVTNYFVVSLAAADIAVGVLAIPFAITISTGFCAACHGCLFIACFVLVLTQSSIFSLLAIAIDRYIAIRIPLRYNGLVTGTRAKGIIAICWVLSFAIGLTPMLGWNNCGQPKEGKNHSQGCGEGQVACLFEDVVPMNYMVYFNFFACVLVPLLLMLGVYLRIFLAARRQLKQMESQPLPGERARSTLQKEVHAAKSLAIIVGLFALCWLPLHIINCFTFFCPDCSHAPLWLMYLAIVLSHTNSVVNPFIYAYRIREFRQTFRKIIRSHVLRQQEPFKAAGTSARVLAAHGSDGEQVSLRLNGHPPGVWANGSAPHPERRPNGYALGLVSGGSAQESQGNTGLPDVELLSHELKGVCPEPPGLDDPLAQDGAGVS
Summary of the method: (§2)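 Competition binding on CHO membranes stably expressing the human subtype (two-step 1,000 x g then 100,000 x g centrifugation, stored -80°C). Radioligands: 1 nM [3H]CCPA (A1), 10 nM [3H]NECA (A2A), 1 nM [3H]HEMADO (A3). Nonspecific binding: 1 mM theophylline (A1) or 100 µM R-PIA (A2A, A3). Ki from competition curves; geometric means with 95% CI, duplicates, n ≥ 3.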

Homo sapiens = organism: Homo sapiens; test: Selectivity ratio of Ki for recombinant human adenosine A2A receptor to Ki for recombinant human adenosine A1 receptor; summary of the method: as §1
Adenosine receptor A2b = molecular target: T1, Adenosine receptor A2b (Homo sapiens, UniProt P29275); test: Agonist activity at recombinant human adenosine A2B receptor expressed in CHO cell membranes assessed as stimulation of adenylyl cyclase activity in presence of […]; assay type: functional, cell-based
T1 sequence (P29275 whole entry): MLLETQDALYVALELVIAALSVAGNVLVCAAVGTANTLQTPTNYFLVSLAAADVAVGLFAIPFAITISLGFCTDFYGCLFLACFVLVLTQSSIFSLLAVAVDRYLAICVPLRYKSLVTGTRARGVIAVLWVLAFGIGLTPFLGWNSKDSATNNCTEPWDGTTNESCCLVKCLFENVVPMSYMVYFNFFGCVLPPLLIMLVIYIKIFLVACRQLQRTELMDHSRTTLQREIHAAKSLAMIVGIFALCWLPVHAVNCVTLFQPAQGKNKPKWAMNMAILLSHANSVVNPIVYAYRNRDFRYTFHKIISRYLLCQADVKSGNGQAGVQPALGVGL
Summary of the method: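 A2B potency from stimulation of adenylyl cyclase in crude CHO membranes (single high-speed centrifugation, resuspended in 50 mM Tris/HCl pH 7.4, used immediately); EC50 derived. Where only partial agonism was seen, efficacy was compared to 100 µM NECA as full agonist. Geometric means, 95% CI, duplicates, n ≥ 3.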

Adenosine receptor A1 [2] = molecular target: T2, Adenosine receptor A1 (Homo sapiens, UniProt P30542); test: Displacement of [3H]CCPA from recombinant human adenosine A1 receptor expressed in CHO cell membranes after 3 hrs; summary of the method: as §2
T2 sequence (P30542 whole entry): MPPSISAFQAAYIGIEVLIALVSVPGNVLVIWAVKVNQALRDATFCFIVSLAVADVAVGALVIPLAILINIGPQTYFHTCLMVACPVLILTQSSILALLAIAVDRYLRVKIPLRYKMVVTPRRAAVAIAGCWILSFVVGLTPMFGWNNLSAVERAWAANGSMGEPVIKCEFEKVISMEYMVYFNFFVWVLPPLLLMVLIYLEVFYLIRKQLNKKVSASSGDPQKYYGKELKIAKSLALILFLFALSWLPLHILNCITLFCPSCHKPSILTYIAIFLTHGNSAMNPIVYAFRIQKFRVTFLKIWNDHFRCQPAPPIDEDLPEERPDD

Adenosine receptor A3 [3] = molecular target: T3, Adenosine receptor A3 (Homo sapiens, UniProt P0DMS8); test: Displacement of [3H]HEMADO from recombinant human adenosine A3 receptor expressed in CHO cell membranes after 3 hrs; summary of the method: as §2
T3 sequence (P0DMS8 whole entry): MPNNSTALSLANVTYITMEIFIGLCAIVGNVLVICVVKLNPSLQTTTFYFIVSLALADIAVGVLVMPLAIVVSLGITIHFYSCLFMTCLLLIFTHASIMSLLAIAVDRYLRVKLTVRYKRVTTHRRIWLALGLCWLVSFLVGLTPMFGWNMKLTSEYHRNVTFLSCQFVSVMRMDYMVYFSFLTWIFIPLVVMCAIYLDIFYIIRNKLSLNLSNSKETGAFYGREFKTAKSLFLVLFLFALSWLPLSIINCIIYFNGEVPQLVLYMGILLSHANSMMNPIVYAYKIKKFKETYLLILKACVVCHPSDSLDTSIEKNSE

[4] = molecular target: T4, Adenosine receptor A1 (Homo sapiens) (UniProt P30542); test: Agonist activity at recombinant human adenosine A1 receptor expressed in CHO cell membranes assessed as inhibition of forskolin-stimulated adenylyl cyclase activity in presence of […] relative to CCPA
T4 sequence (whole entry): T2 sequence (P30542 whole entry)

Mus musculus [5] = test: Antinociceptive activity in ip dosed C57BL/6 mouse assessed as reduction in prolonged phase of tonic pain administered 10 mins prior to formalin challenge measured after 60 mins; assay type: functional, organism-based
Summary of the method: (§3)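 Adult male C57BL/6 mice (25-30 g), acclimatized 30 min in test chamber. Compound or vehicle (10% DMSO in 0.9% NaCl) given i.p. 10 min before 30 µL 1.25% formalin s.c. into dorsal hind paw; DPCPX 1 mg/kg i.p. where co-given. Blinded observers recorded paw lifting/licking time every 5 min for 60 min; early phase 0-7 min, late phase 15-60 min. 8-10 mice/group, mean ± SEM.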

Adenosine receptor A1 [6] = molecular target: T2, Adenosine receptor A1; test: Agonist activity at recombinant human adenosine A1 receptor expressed in CHO cell membranes assessed as inhibition of forskolin-stimulated adenylyl cyclase activity in presence of […]
Mus musculus [7] = test: Antinociceptive activity in C57BL/6 mouse assessed as reduction in prolonged phase of tonic pain at 2 mg/kg, ip administered 10 mins prior to formalin challenge measured after 60 mins in presence of A1AR antagonist DPCPX; assay type: functional, organism-based; summary of the method: as §3
Adenosine receptor A3 [8] = molecular target: T3, Adenosine receptor A3; test: Antagonist activity at recombinant human adenosine A3 receptor expressed in CHO cell membranes assessed as inhibition of forskolin-stimulated adenylyl cyclase in presence of […]; assay type: functional, cell-based
Summary of the method: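 hA3-CHO membranes (one high-speed spin, 50 mM Tris/HCl pH 7.4, used fresh) tested for reversal of NECA-induced inhibition of forskolin-stimulated adenylyl cyclase. NECA served as reference agonist. Points in duplicate, at least 3 independent experiments.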

Mus musculus [9] = test: Antinociceptive activity in C57BL/6 mouse assessed as reduction in early phase of tonic pain at 4 mg/kg, ip administered 10 mins prior to formalin challenge measured after 7 mins in presence of A1AR antagonist DPCPX; assay type: functional, organism-based; summary of the method: as §3
Mus musculus [10] = test: Antinociceptive activity in C57BL/6 mouse assessed as reduction in early phase of tonic pain at 4 mg/kg, ip administered 10 mins prior to formalin challenge measured after 7 mins; assay type: functional, organism-based; summary of the method: as §3
Mus musculus [11] = test: Antinociceptive activity in C57BL/6 mouse assessed as reduction in early phase of tonic pain at 2 mg/kg, ip administered 10 mins prior to formalin challenge measured after 7 mins; assay type: functional, organism-based; summary of the method: as §3
Mus musculus [12] = test: Antinociceptive activity in C57BL/6 mouse assessed as reduction in prolonged phase of tonic pain at 4 mg/kg, ip administered 10 mins prior to formalin challenge measured after 60 mins; assay type: functional, organism-based; summary of the method: as §3
Mus musculus [13] = test: Antinociceptive activity in C57BL/6 mouse assessed as reduction in prolonged phase of tonic pain at 4 mg/kg, ip administered 10 mins prior to formalin challenge measured after 60 mins in presence of A1AR antagonist DPCPX; assay type: functional, organism-based; summary of the method: as §3

Ratio Ki [1]	Ki (Adenosine receptor A2a) [nM]	Ratio Ki (Homo sapiens)	EC50 (Adenosine receptor A2b) [nM]	Ki (Adenosine receptor A1 [2]) [nM]	Ki (Adenosine receptor A3 [3]) [nM]	Efficacy [4] [%]	EC50 (Adenosine receptor A1 [6]) [nM]	IC50 (Adenosine receptor A3 [8]) [nM]	Compound	Activity (Mus musculus [5])	Activity (Mus musculus [7])	Activity (Mus musculus [9])	Activity (Mus musculus [10])	Activity (Mus musculus [11])	Activity (Mus musculus [12])	Activity (Mus musculus [13])
11	28600	58	> 60000	491	5280				Cc1cc(C)n(C[C@H]2O[C@@H](n3cnc4c(N[C@@H]5CCOC5)ncnc43)[C@H](O)[C@@H]2O)n1							
213	19600	765	> 30000	25.6	5450				Cc1cc(C)n(C[C@H]2O[C@@H](n3cnc4c(NC5CC6CCC5C6)ncnc43)[C@H](O)[C@@H]2O)n1 (mixture of isomers)							
2.3	11900	27	> 60000	438	996				Cc1cc(C)n(C[C@H]2O[C@@H](n3cnc4c(N[C@@H]5CCOC5)nc(Cl)nc43)[C@H](O)[C@@H]2O)n1							
333	9430	2170	> 30000	4.35	1450	> 90	134		Cc1cc(C)n(C[C@H]2O[C@@H](n3cnc4c(NC5CC6CCC5C6)nc(Cl)nc43)[C@H](O)[C@@H]2O)n1 (mixture of isomers)	Dose-dependent effect						
314	8680	2480	20000	3.5	1100	> 90	54.2		O[C@@H]1[C@H](O)[C@@H](CCl)O[C@H]1n1cnc2c(N[C@@H]3CCOC3)nc(Cl)nc21	Dose-dependent effect	inactive					
21	1960	175	> 60000	11.2	232				O[C@@H]1[C@H](O)[C@@H](CCl)O[C@H]1n1cnc2c(Nc3ccc(Cl)cc3F)nc(Cl)nc21							
18	10200	548	> 30000	18.6	343	> 90	541	1910	Cc1cc(C)n(C[C@H]2O[C@@H](n3cnc4c(NC5CCCC5)nc(Cl)nc43)[C@H](O)[C@@H]2O)n1							
1	> 100000	> 719	> 60000	139	139	> 90	5570	701	Cc1cc(C)n(C[C@H]2O[C@@H](n3cnc4c(Nc5ccc(Cl)cc5F)nc(Cl)nc43)[C@H](O)[C@@H]2O)n1							
17	6830	43	> 60000	158	2730				Cc1cc(C)n(C[C@H]2O[C@@H](n3cnc4c(Nc5ccc(Cl)cc5F)ncnc43)[C@H](O)[C@@H]2O)n1							
49	14500	126	> 60000	115	5640				Cc1cc(C)n(C[C@H]2O[C@@H](n3cnc4c(NC5CCCC5)ncnc43)[C@H](O)[C@@H]2O)n1							
73	1360	727	3740	1.87	136	> 90	56	4140	O[C@@H]1[C@H](O)[C@@H](CCl)O[C@H]1n1cnc2c(Nc3ccc(Cl)cc3F)ncnc21							
635	10400	5500	12800	1.89	1200	> 90	140		O[C@@H]1[C@H](O)[C@@H](CCl)O[C@H]1n1cnc2c(N[C@@H]3CCOC3)ncnc21			inactive	Active	Active	Active	inactive

Reference: ChEMBL document CHEMBL4024784, “Structure-Based Design, Synthesis, and In Vivo Antinociceptive Effects of Selective A1 Adenosine Receptor Agonists” (J Med Chem, 2018)
